Measured values published in ChEMBL document CHEMBL2203262, “The design and synthesis of indazole and pyrazolopyridine based glucokinase activators for the treatment of type 2 diabetes mellitus” (Bioorg Med Chem Lett, 2012).
Converted amounts (≈) assume the structure as drawn.

What was measured:
[1] = Lipophilicity, log D of the compound by shake flask method; type: physicochemical; conditions: octanol/water
[2] = Intrinsic clearance of the compound in human liver microsomes; type: ADME, Microsome; conditions: read-out: CLH
Method in brief: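 Human liver microsomal stability; intrinsic clearance expressed as ml/min/kg.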

[3] = Passive permeability of the compound in dog RRCK cells; type: ADME, cell-based, Canis lupus familiaris, MDCKII-LE; conditions: MDCK, read-out: permeability
Method in brief: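 Passive permeability measured in the RRCK cell line; reported as 10^-6 cm/s.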

[4] = Kinetic solubility of the compound; type: physicochemical; conditions: read-out: Kinetic_solubility
Hexokinase-4 [5] = target: T1, Hexokinase-4 (Homo sapiens, UniProt P35557); test: Activation of recombinant human glucokinase assessed measuring rate of glucose 6-phosphate formation using G6PDH/NADP coupling
T1 sequence (P35557 whole entry): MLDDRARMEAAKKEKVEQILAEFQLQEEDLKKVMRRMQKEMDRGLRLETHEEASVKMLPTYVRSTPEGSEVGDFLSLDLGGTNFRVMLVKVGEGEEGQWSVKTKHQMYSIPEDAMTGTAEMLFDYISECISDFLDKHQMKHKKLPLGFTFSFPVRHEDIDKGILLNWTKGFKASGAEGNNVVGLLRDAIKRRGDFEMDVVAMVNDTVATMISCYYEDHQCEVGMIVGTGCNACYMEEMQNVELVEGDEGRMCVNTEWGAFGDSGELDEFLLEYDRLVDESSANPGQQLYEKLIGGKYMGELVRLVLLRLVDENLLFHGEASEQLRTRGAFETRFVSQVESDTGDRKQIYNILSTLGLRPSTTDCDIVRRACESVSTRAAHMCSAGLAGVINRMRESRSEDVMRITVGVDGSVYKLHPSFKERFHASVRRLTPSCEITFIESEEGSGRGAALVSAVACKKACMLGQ

INS1 = test: Increase of glucose-stimulated insulin secretion in rat INS-1 cells
[6] = Half life in Wistar-Han rat at 1 mg/kg, iv; type: ADME, organism-based; parameters: dose 1 mg/kg, route intravenous; conditions: in vivo
Method in brief: (§1)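 Wistar-Han rats, n = 3 animals/group. Single intravenous dose of 1 mg/kg; plasma pharmacokinetic parameters determined.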

[7] = AUC in Wistar-Han rat at 5 mg/kg, po; type: ADME, organism-based; parameters: dose 5 mg/kg, route oral; conditions: plasma
Method in brief: (§2)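 Pharmacokinetics in Wistar-Han rats, n = 3 animals per group. Intravenous dosing was at 1 mg/kg, and oral dosing was at 5 mg/kg. Plasma AUC, Cmax, t1/2, clearance, Vdss and oral bioavailability were derived. Urine was collected after the i.v. dose to assess renal excretion.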

[8] = Fraction unbound in human plasma; type: ADME, cell-free
[9] = Genotoxicity in micronucleus
[10] = Oral bioavailability in Wistar-Han rat at 5 mg/kg; type: ADME, organism-based; conditions: in vivo
Rattus norvegicus [11] = test: Antidiabetic activity in po dosed Sprague-Dawley rat assessed as reduction of plasma glucose AUC excursion by oral glucose tolerance test; type: functional, organism-based
Method in brief: (§3)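 Sprague-Dawley rats fasted overnight, dosed orally at t = −60 min with 10, 25, 100 or 250 mg/kg as suspension in 30% sulfobutylether/water. Oral glucose challenge 2 g/kg at t = 0 min.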

[12] = Fraction unbound in rat plasma; type: ADME, cell-free
[13] = Clearance in Wistar-Han rat at 1 mg/kg, iv; type: ADME, organism-based; parameters: dose 1 mg/kg, route intravenous; conditions: in vivo; method in brief: as §1
[14] = Volume of distribution at steady state in Wistar-Han rat at 1 mg/kg, iv; type: ADME, organism-based; parameters: dose 1 mg/kg, route intravenous; conditions: in vivo, read-out: Vdss; method in brief: as §1
[15] = AUC in Wistar-Han rat at 1 mg/kg, iv; type: ADME, organism-based; parameters: dose 1 mg/kg, route intravenous; conditions: plasma; method in brief: as §2
Hexokinase-4 [16] = target: T2, Hexokinase-4 (Rattus norvegicus, UniProt P17712); test: Activation of recombinant rat glucokinase assessed measuring rate of glucose 6-phosphate formation using G6PDH/NADP coupling
T2 sequence (P17712 whole entry): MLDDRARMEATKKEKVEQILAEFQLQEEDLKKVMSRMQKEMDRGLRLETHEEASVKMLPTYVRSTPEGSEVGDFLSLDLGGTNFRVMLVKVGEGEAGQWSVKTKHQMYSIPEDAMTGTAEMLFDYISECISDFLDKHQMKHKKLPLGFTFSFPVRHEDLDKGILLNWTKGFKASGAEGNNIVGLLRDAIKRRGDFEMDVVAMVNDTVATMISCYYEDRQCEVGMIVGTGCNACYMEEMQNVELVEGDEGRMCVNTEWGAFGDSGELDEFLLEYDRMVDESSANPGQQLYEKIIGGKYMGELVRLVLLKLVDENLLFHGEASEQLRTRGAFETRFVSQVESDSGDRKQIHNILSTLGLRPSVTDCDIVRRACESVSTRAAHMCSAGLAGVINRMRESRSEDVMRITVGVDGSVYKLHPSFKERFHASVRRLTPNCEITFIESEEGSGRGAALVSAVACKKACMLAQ
Method in brief: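 Recombinant rat glucokinase; glucose 6-phosphate formation rate followed by G6PDH/NADP coupling. Matrix format: activator at 22 concentrations (0 to 100 µM range as printed) × 16 glucose concentrations (0 to 100 mM). Nonessential activator model fitted; EC50 = concentration giving half-maximal reduction in glucose Km.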

Rattus norvegicus [17] = test: Antidiabetic activity in Sprague-Dawley rat assessed as reduction of plasma glucose AUC excursion at 250 mg/kg, po by oral glucose tolerance test; type: functional; parameters: scale not given: the % may be the effect or the level left; method in brief: as §3
Rattus norvegicus [18] = test: Toxicity in Sprague-Dawley rat assessed as hypoglycemia at 10 to 250 mg/kg, po; type: organism-based; parameters: dose 10-250 mg/kg, route oral; conditions: in vivo
Method in brief: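 Oral glucose tolerance test in overnight-fasted Sprague-Dawley rats. Single oral dose of 10–250 mg/kg (suspension in 30% sulfobutylether/water) given at t = −60 min, then 2 g/kg glucose orally at t = 0. Hypoglycemia defined as blood glucose <60 mg/dL. n = 7/group.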

[19] = target: Voltage-gated inwardly rectifying potassium channel KCNH2 (Homo sapiens, UniProt Q12809); test: Inhibition of human ERG by patch clamp assay
[20] = Drug excretion in Wistar-Han rat urine at 1 mg/kg, iv; type: ADME, organism-based; parameters: dose 1 mg/kg, route intravenous; conditions: read-out: Drug excretion
[21] = Cmax in Wistar-Han rat at 5 mg/kg, po; type: ADME, organism-based; parameters: dose 5 mg/kg, route oral; conditions: in vivo
[22] = Cmax in Wistar-Han rat at 1 mg/kg, iv; type: ADME, organism-based; parameters: dose 1 mg/kg, route intravenous; conditions: in vivo; method in brief: as §1
[23] = Half life in Wistar-Han rat at 5 mg/kg, po; type: ADME, organism-based; parameters: dose 5 mg/kg, route oral; conditions: in vivo
Salmonella typhimurium = test: Genotoxicity in Salmonella typhimurium by Ames test; type: toxicity, organism-based; conditions: salmonella enterica subsp. enterica serovar typhimurium

Chain of Voltage-gated inwardly rectifying potassium channel KCNH2 (Q12809 whole entry): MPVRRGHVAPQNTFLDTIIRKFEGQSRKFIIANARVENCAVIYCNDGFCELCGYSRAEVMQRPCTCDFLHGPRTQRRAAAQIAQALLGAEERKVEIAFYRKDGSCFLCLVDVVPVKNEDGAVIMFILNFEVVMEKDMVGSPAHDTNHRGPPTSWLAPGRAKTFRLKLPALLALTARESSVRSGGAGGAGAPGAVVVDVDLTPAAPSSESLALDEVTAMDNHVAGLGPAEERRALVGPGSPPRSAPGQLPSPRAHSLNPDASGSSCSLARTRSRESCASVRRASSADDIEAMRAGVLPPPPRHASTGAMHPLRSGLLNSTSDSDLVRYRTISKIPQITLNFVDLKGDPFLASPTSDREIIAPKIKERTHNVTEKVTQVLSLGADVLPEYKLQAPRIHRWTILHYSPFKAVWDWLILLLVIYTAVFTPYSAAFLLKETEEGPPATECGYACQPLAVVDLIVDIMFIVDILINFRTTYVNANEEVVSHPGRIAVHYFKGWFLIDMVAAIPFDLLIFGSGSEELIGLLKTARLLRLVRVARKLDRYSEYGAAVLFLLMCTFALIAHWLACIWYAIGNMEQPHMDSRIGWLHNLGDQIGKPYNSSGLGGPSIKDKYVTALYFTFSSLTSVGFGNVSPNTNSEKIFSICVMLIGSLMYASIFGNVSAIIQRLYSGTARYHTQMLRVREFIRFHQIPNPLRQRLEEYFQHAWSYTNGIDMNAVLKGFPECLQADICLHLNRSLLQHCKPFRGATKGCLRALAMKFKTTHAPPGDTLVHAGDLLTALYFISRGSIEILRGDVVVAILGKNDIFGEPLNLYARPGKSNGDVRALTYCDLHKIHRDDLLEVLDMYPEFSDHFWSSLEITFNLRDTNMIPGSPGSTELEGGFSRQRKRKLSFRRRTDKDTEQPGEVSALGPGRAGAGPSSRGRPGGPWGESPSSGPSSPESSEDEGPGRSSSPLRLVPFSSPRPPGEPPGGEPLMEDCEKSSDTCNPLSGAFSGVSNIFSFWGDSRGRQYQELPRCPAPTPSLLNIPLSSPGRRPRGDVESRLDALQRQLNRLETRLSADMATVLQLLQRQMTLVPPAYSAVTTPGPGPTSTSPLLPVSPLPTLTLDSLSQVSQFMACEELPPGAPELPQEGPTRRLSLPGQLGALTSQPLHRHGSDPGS

SMILES: Cc1cnc(NC(=O)c2cc(Oc3cnc(C(=O)N(C)C)cn3)c3cc(C)oc3c2)cn1
- logD [1]: 2.16
- CLint scaled [2]: < 8 mL/min/kg

SMILES: Cc1cnc(NC(=O)c2cc(Oc3ccc(S(=O)(=O)C4CC4)cc3)c3cn(C)nc3c2)cn1
- Papp [3]: 17.8 ×10⁻⁶ cm/s
- CLint scaled [2]: < 8 mL/min/kg
- solubility kinetic [4]: 73 µM (≈ 33.8 µg/mL)
- EC50 (Hexokinase-4 [5]): 510 nM

SMILES: Cc1cnc(NC(=O)c2cc(Oc3ccc(S(C)(=O)=O)cc3)c3cn(CCO)nc3c2)cn1
- Papp [3]: 6.3 ×10⁻⁶ cm/s
- CLint scaled [2]: < 8.9 mL/min/kg
- solubility kinetic [4]: 24.4 µM (≈ 11.4 µg/mL)
- EC50 (Hexokinase-4 [5]): 1540 nM

SMILES: Cc1cnc(NC(=O)c2cc(Oc3cnc(C(=O)N(C)C)c(F)c3)c3cn(C)nc3c2)cn1
- Papp [3]: 20.2 ×10⁻⁶ cm/s
- CLint scaled [2]: < 8 mL/min/kg
- solubility kinetic [4]: 328 µM (≈ 147 µg/mL)
- EC50 (Hexokinase-4 [5]): 400 nM

SMILES: CCn1cc2c(Oc3cnc(C(=O)N(C)C)c(F)c3)cc(C(=O)Nc3cnc(C)cn3)cc2n1
- Papp [3]: 13.8 ×10⁻⁶ cm/s
- logD [1]: 1.8
- CLint scaled [2]: 10.4 mL/min/kg
- solubility kinetic [4]: 367 µM (≈ 170 µg/mL)
- EC50 (Hexokinase-4 [5]): 230 nM

SMILES: Cc1cnc(NC(=O)c2cc(Oc3ccc(S(=O)(=O)N(C)C)cc3)c3cn(C)nc3c2)cn1
- Papp [3]: 13.6 ×10⁻⁶ cm/s
- CLint scaled [2]: < 8 mL/min/kg
- solubility kinetic [4]: 134 µM (≈ 62.5 µg/mL)
- EC50 (Hexokinase-4 [5]): 440 nM

SMILES: CCCn1cc2c(Oc3ccc(S(C)(=O)=O)cc3)cc(C(=O)Nc3cnc(C)cn3)cc2n1
- Papp [3]: 14.2 ×10⁻⁶ cm/s
- CLint scaled [2]: < 8 mL/min/kg
- solubility kinetic [4]: 2.3 µM (≈ 1.07 µg/mL)
- EC50 (Hexokinase-4 [5]): 310 nM

SMILES: Cc1cnc(NC(=O)c2cc(Oc3cnc(C(=O)N(C)C)nc3)c3cn(C)nc3c2)cn1
- Papp [3]: 11.5 ×10⁻⁶ cm/s
- CLint scaled [2]: < 8 mL/min/kg
- solubility kinetic [4]: 446 µM (≈ 193 µg/mL)
- EC50 (Hexokinase-4 [5]): 910 nM

SMILES: CNS(=O)(=O)c1ccc(Oc2cc(C(=O)Nc3cnc(C)cn3)cc3nn(C)cc23)cc1
- CLint scaled [2]: < 8.6 mL/min/kg
- solubility kinetic [4]: 27 µM (≈ 12.2 µg/mL)

SMILES: Cc1cnc(NC(=O)c2cc(Oc3ccc(S(C)(=O)=O)cc3)c3cn(C)nc3c2)cn1
- Papp [3]: 20.4 ×10⁻⁶ cm/s
- CLint scaled [2]: < 8 mL/min/kg
- solubility kinetic [4]: 454 µM (≈ 199 µg/mL)
- EC50 (Hexokinase-4 [5]): 1930 nM

SMILES: Cc1cnc(NC(=O)c2cc(Oc3ccc(S(C)(=O)=O)cc3)c3cn(C4CC4)nc3c2)cn1
- Papp [3]: 15.5 ×10⁻⁶ cm/s
- CLint scaled [2]: < 8 mL/min/kg
- solubility kinetic [4]: 0.5 µM (≈ 0.232 µg/mL)
- EC50 (Hexokinase-4 [5]): 2030 nM

SMILES: CCn1cc2c(Oc3ccc(S(C)(=O)=O)cc3)cc(C(=O)Nc3cnc(C)cn3)cc2n1
- Papp [3]: 13.4 ×10⁻⁶ cm/s
- CLint scaled [2]: < 8 mL/min/kg
- solubility kinetic [4]: 2.1 µM (≈ 0.948 µg/mL)
- EC50 (Hexokinase-4 [5]): 770 nM

SMILES: Cc1cnc(NC(=O)c2cc(Oc3cnc(C(=O)N(C)C)cn3)c3cc(C)nn3c2)cn1
- Papp [3]: 17 ×10⁻⁶ cm/s
- logD [1]: 1.87
- CLint scaled [2]: 13.7 mL/min/kg
- solubility kinetic [4]: 123 µM (≈ 53.2 µg/mL)
- EC50 (Hexokinase-4 [5]): 620 nM

SMILES: Cc1cnc(NC(=O)c2cc(Oc3cnc(C(=O)N4CCC4)c(F)c3)c3cn(C)nc3c2)cn1
- Papp [3]: 11.9 ×10⁻⁶ cm/s
- CLint scaled [2]: < 8 mL/min/kg
- solubility kinetic [4]: 70 µM (≈ 32.3 µg/mL)
- EC50 (Hexokinase-4 [5]): 340 nM

SMILES: Cc1cnc(NC(=O)c2cc(Oc3ccc(S(N)(=O)=O)cc3)c3cn(C)nc3c2)cn1
- EC50 (Hexokinase-4 [5]): 2320 nM

SMILES: Cc1cnc(NC(=O)c2cc(Oc3cnc(C(=O)N(C)C)cn3)c3cn(C)nc3c2)cn1
- Papp [3]: 20.8 ×10⁻⁶ cm/s
- logD [1]: 0.83
- CLint scaled [2]: < 8.5 mL/min/kg
- solubility kinetic [4]: 192 µM (≈ 83 µg/mL)
- EC50 (Hexokinase-4 [5]): 990 nM

SMILES: CCn1cc2c(Oc3cnc(C(=O)N4CCC4)c(F)c3)cc(C(=O)Nc3cnc(C)cn3)cc2n1
- EC50 (INS1): 170 nM
- half-life [6]: 1 h
- AUC [7]: 5440 ng·h/mL
- fraction unbound [8]: 0.2
- Papp [3]: 16.3 ×10⁻⁶ cm/s
- Activity [9]: Non-toxic
- bioavailability [10]: 69%
- Activity (Rattus norvegicus [11]): Dose-dependent effect
- fraction unbound [12]: 0.18
- logD [1]: 2.01
- clearance [13]: 10.5 mL/min/kg
- Vd [14]: 0.61 L/kg
- AUC [15]: 1580 ng·h/mL
- EC50 (Hexokinase-4 [16]): 350 nM
- Activity (Rattus norvegicus [17]): 22%
- Activity (Rattus norvegicus [18]): Non-toxic
- CLint scaled [2]: < 8 mL/min/kg
- IC50 [19]: > 300000 nM
- dose excreted [20]: < 1%
- solubility kinetic [4]: 84.8 µM (≈ 40.3 µg/mL)
- Cmax [21]: 1490 ng/mL
- EC50 (Hexokinase-4 [5]): 120 nM
- Cmax [22]: 1820 ng/mL
- half-life [23]: 2.6 h
- Activity (Salmonella typhimurium): Non-toxic

SMILES: Cc1cnc(NC(=O)c2cc(Oc3ccc(C(=O)N(C)C)cc3)c3cn(C)nc3c2)cn1
- Papp [3]: 14.6 ×10⁻⁶ cm/s
- CLint scaled [2]: 12.3 mL/min/kg
- solubility kinetic [4]: 351 µM (≈ 151 µg/mL)

SMILES: CCS(=O)(=O)c1ccc(Oc2cc(C(=O)Nc3cnc(C)cn3)cc3nn(C)cc23)cc1
- Papp [3]: 10.6 ×10⁻⁶ cm/s
- CLint scaled [2]: < 8 mL/min/kg
- solubility kinetic [4]: 69 µM (≈ 31.2 µg/mL)
- EC50 (Hexokinase-4 [5]): 980 nM
